The test system of assay [1] is Neutrophil. Briefly: Inhibition of fMLP/CB-induced superoxide anion production in human neutrophils assessed as SOD-based ferricytochrome c reduction assay. The assay is classed as functional, cell-based. In a few lines:
(§1)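 Isolated human neutrophils stimulated with fMLP plus cytochalasin B. Superoxide measured as SOD-inhibitable ferricytochrome c reduction. Azurophilic degranulation measured as elastase release. IC50, the concentration giving 50% inhibition, calculated by computer; mean ± SEM, n = 3–5; Student's t test.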

In assay [2] the test system is Neutrophil. Briefly: Inhibition of fMLP/CB-induced elastase release in human neutrophils. The assay is classed as functional, cell-based. In a few lines:
as §1

As for `COC1=CC(=O)[C@]2(C)C(=O)[C@@]1(CCC(=O)c1ccccc1)[C@H]1c3c(cc(O)c(C)c3OC)O[C@]2(c2ccccc2)[C@@H]1O`, the half-maximal inhibitory concentration (IC50) in assay [1] and in assay [2] was over 10 µM in each case.

Turning to `O=c1cc(N2CCOCC2)oc2c(-c3ccccc3)cccc12` [LY-294002], the results for the IC50 in assay [1] and in assay [2] were 0.4 µM and 1.5 µM, respectively.

For the compound `COC1=CC(=O)C(C)=C2O[C@]3(c4ccccc4)Oc4cc(O)c(C)c(OC)c4[C@@H]([C@H]3O)[C@]12CCC(=O)c1ccccc1`, the 50% inhibitory concentration (IC50) in assay [1] turned out to be 3.1 µM; in assay [2], 4.5 µM.

Turning to `COC1=C(CCC(=O)c2ccccc2)C(=O)[C@@H]2C(=O)[C@H]1[C@H]1c3c(cc(O)c(C)c3OC)O[C@]2(c2ccccc2)[C@@H]1O`, the IC50 in assay [1] and in assay [2] was over 10 µM each time.

The values above are taken from ChEMBL document CHEMBL4177557, “Anti-inflammatory Flavan-3-ol-dihydroretrochalcones from Daemonorops draco” (J Nat Prod, 2017).
